High-throughput results as filed in PubChem BioAssay.
Shown are actives, neighbours in structure and some others; about 1.9% of the full set was active somewhere.
Rpn11 block: blocks the human proteasome subunit Rpn11; human 26S proteasome, Ub4-pepOG fluorescence polarization; 20S core pre-blocked with epoxomicin; inhibition, % at 20 µM; 0.59% of 360,000 active; AID 588493;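 active = inhibition at 20 µM, scaled to each plate's controls, above about 33%, limit read from the data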
ABHD5-PLIN5 inh: ABHD5-PLIN5 protein interaction inhibition; 0.78% of 360,000 active; Q00G26+Q8WTS1; Split G. princeps luciferase complementation, luminescence, 4 h; inhibition, % at 4 µM;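 active = inhibition above the mean inhibition across every tested compound plus 3 SD, cut at about 22% in these data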;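 also: 0% = DMSO only wells and the 100% control is not disclosed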
Xi reactivation: X-chromosome reactivation activator | XiGFP mouse fibroblasts, % GFP-positive cells imaging, 3 d; cells co-treated with 5-aza-dC sensitizer; scaled so ellipticine positive control = 100% | activation, % at 7.58 µM | 0.055% of 360,000 active;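 active = mean normalized replicate activation at least 10% and every replicate at or above 10%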;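 also: 0% = median of on-plate neutral control wells and 100% = ellipticine 6 µM median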
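System: 68-5-11 XiGFP fibroblast line | Buffer or medium: DMEM containing 5-aza-dC | Compound: Single point | Times: Compounds 3 days, fix/stain 15 min at room temperature | Benchmarks: Positive control ellipticine, 6 µM final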
NadD inh: inhibitors of Staphylococcus aureus NadD; purified NadD enzyme, colorimetric absorbance read-out; 0.78% of 360,000 active; inhibition, % at 20 µM; in the data active = inhibition above about 26%
Rin1 Abl inh: human Rin1-Abl interaction inhibition | TR-FRET Rin1/Abl binding, biochemical | inhibition, % at 7.35 µM | 0.4% of 360,000 active; in the data active = inhibition above about 5%, passing the limit was not always enough
Target sequence (P00519 whole entry, looked up): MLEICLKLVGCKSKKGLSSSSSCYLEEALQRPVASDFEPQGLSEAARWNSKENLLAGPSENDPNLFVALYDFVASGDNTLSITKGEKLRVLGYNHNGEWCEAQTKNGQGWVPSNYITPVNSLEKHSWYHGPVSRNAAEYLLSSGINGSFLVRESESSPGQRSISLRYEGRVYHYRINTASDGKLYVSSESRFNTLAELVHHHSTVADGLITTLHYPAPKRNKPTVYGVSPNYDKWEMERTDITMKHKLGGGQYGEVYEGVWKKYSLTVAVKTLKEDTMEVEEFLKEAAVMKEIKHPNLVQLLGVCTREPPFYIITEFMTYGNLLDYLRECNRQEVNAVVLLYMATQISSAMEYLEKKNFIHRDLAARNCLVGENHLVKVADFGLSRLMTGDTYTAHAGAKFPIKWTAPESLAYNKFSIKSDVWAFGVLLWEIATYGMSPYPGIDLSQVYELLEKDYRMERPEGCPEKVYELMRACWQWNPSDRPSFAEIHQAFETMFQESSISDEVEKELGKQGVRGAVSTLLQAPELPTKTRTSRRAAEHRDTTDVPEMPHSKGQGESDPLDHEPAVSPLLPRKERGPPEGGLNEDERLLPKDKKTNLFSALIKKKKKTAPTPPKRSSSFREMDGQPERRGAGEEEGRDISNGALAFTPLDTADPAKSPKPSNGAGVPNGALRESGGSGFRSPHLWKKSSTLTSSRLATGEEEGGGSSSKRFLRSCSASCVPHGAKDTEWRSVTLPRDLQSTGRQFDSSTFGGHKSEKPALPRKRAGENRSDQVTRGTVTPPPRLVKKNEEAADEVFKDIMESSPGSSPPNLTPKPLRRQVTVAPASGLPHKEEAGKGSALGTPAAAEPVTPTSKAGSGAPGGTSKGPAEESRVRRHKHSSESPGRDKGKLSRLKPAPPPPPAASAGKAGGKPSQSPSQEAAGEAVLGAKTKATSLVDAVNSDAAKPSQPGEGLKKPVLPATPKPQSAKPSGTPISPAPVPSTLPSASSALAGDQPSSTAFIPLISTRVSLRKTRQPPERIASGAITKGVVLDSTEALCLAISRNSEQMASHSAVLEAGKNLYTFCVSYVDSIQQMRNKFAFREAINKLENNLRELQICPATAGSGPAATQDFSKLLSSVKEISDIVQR
Target sequence (Q13671 whole entry, looked up): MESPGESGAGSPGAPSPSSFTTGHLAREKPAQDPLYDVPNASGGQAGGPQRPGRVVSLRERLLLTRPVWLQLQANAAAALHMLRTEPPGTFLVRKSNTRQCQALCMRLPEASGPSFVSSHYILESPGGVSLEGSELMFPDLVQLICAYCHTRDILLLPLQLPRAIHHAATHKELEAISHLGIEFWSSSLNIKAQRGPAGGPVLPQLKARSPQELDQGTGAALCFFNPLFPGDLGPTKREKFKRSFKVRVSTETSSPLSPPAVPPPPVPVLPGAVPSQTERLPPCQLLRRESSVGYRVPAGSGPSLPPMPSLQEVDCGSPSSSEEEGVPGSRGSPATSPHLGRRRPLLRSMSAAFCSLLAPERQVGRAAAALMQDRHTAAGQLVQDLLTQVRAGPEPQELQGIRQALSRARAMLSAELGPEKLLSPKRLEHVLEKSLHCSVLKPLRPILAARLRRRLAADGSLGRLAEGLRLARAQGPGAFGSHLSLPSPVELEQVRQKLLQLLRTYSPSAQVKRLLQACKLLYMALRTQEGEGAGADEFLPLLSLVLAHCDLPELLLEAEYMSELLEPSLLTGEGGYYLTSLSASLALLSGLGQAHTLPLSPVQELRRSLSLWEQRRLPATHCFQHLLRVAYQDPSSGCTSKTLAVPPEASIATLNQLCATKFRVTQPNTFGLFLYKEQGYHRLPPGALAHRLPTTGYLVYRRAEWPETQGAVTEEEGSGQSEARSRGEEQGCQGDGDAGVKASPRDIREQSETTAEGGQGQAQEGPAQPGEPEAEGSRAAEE
Rin1-Abl confirm: Rin1-Abl interaction inhibition confirmation; 49% of 1,300 active; inhibition, % at 7.35 µM; shares compounds with Rin1 Abl inh; TR-FRET Rin1-Abl binding, purified proteins
GFP quencher: GFP fluorescence interference artifact | shares compounds with Rin1 Abl inh | inhibitors/quenchers counterscreen | inhibition, % at 6.75 µM | 8.5% of 1,300 active | AID 602125;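 also: ABL1-eGFP fusion protein alone without its partner RIN1-SBP; 0% = protein with vehicle and 100% = wells lacking protein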
GFP quench DR: counter-screen for Rin1-Abl inhibitors: GFP quenchers, dose response; shares compounds with Rin1 Abl inh; GFP fluorescence interference/quenching counterscreen; IC50, µM; 230 tested, under 10 active; call rule not given here;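 also: ABL1-eGFP fusion protein alone without its RIN1 binding partner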
* marks the source's active call; other numbers are inactive results; · = not tested or not shown. Rule as the data show it, unless noted: active = inhibition above about 6.5%; inactive = the rest.

SMILES	Rpn11 block	ABHD5-PLIN5 inh	Xi reactivation	NadD inh	Rin1 Abl inh	Rin1-Abl confirm	GFP quencher	others
CC1NC(=O)NC1CCCCC(=O)O (stereo not drawn)	-8	7	·	0	8.1*	9.0*	0
Cc1noc(C)c1NC(=O)Nc1ccc2c(c1)CC(=O)N([C@@H](C)CO)C[C@@H](C)[C@@H](CN(C)Cc1ccc(Oc3ccccc3)cc1)O2	·	·	0	·	·	·	·
O=C(NC1CCCC1)c1ccc(CS(=O)Cc2ccccc2Cl)o1 (stereo not drawn)	-3	-3	0	1	18*	0	0
C[C@H]1CN([C@@H](C)CO)C(=O)c2cc(C#CC3CCCC3)cnc2O[C@H]1CN(C)C(=O)Nc1ccccc1	·	·	-1	·	·	·	·
OCCNc1ncnc2c1ncn2[C@H]1CN(Cc2ccc(-c3ccccc3)cc2)C[C@@H](CO)O1	3	-5	·	-6	24*	28*	0	GFP quench DR=>68
O=C1NC(=Nc2ccccc2)S/C1=C/c1cccs1	-7	-2	0	8	3	·	·
O=C([C@H]1[C@H](CO)[C@H]2Cn3c(cccc3=O)[C@H]2N1Cc1ccccn1)N1CCC(Cc2ccccc2)CC1	·	·	1	·	·	·	·
Cc1cc(NC(=O)CSc2cn(CCNC(=O)c3ccccc3)c3ccccc23)no1	-16	-1	·	-5	24*	14*	2
COc1cc(N)c2ncccc2c1Br	4	-13	0	2	13*	-3	2
CCc1cc(=O)oc2cc3occ(C)c3cc12	-4	1	0	-3	11*	-2	2
O=c1cc(SCc2ccccc2)nc[nH]1	-2	4	0	0	89*	98*	1	GFP quench DR=>68
CC1=NN(c2ccc(Cl)cc2)C(=O)C1	2	-21	0	-5	14*	0	1
CC1=NN(c2cccc(F)c2)C(=O)/C1=C/c1ccc(N(C)C)cc1	6	-2	0	-9	-1	·	·
O=C(Nc1ccc(C(=O)N2CCOCC2)cc1)c1cnn2c(C(F)F)cc(-c3ccccc3)nc12	-4	-2	0	-10	0	·	·
Cc1ccc(/C=N/Nc2nncc(-c3ccccc3)n2)o1	-2	6	5	-2	-4	·	·
CC[C@]12c3[nH]c4ccc(OC)cc4c3CCN1C(=O)C(CC(=O)NCCCN(C)C)C[C@@H]2C(=O)N1CCN(C(=O)c2ccco2)CC1 (stereo partly drawn)	-2	2	0	-6	21*	22*	0	GFP quench DR=>68
O=C(Nc1ccc(-c2csc(Nc3ccccc3)n2)cc1)c1cccc(C(F)(F)F)c1	-4	-13	0	15	2	·	·
COc1ccc(NC(=O)Cc2ccc(Cl)c(Cl)c2)cn1	-3	5	0	-3	1	·	·
COc1ccc(/C=N/NC(=O)COc2ccc(Cl)cc2Cl)cc1Cn1nc(C)cc1C	-5	8	0	5	9.4*	1	1
Oc1ccc(C2=Nn3c(nnc3-c3ccco3)SC2)cc1O	-4	-2	·	-4	5.9*	4	17*
N#CC(C(=O)Nc1ccccc1)=C1Nc2ccccc2N1	-10	-3	·	-2	4	·	·
CN(C)CCCNC(=O)C[C@H]1CC[C@H]2[C@@H](COc3ccc(NC(=O)CN(C)C)cc3C(=O)N2C)O1	·	·	0	·	·	·	·
CC(Nc1cccc2ccccc12)C(=O)N/N=C/c1ccccn1 (stereo not drawn)	-74	-9	·	9	11*	-2	2
O=C1N(c2cccc(Cl)c2)C(c2ccc(Cl)cc2)N2CCCN12 (stereo not drawn)	2	-1	0	4	11*	18*	-2	GFP quench DR=>68
C[C@H](CO)N1C[C@H](C)[C@H](CN(C)Cc2cccnc2)OCc2cnnn2CCCC1=O	·	·	0	·	·	·	·
SMILES	Rpn11 block	ABHD5-PLIN5 inh	Xi reactivation	NadD inh	Rin1 Abl inh	Rin1-Abl confirm	GFP quencher	others
N#CC(=C1Nc2ccccc2N1)S(=O)(=O)c1ccccc1	-12	-4	0	0	9.5*	-3	1
O=c1[nH]c(/C=C/c2ccc(Cl)cc2Cl)c([N+](=O)[O-])c(=O)[nH]1	3	11	0	4	-3	·	·
O=C(NCc1ccco1)c1cccc(NC(=O)c2ccccc2)c1	-2	6	·	3	0	·	·
CC(C)NC(=O)N(C)C[C@H]1Oc2ccc(NS(C)(=O)=O)cc2CC(=O)N(C)C[C@@H]1C	·	·	0	·	·	·	·
Cc1cccc(N2CCN(C(=O)c3ccc(CNc4c(N5CCC(C)CC5)c(=O)c4=O)cc3)CC2C)c1 (stereo not drawn)	-4	5	0	5	1	·	·
CCn1c(-c2ccccc2)c(C(=O)CCl)c2ccccc21	2	-2	0	-12	-1	·	·
C#CCOCCOCCOCCNc1nc(N2CCN(C(=O)CCCCCCCCCCNC(=O)[C@H](CCCCN)n3cc(CCO)nn3)CC2)nc(N2CCN(C(=O)CCCCCCCCCCNC(=O)[C@H](CCCCN)n3cc(CCO)nn3)CC2)n1	8	29*	·	9	19*	20*	1
CC[C@H]1CC=CC[C@H](C)Oc2ccccc2C(=O)N(C)[C@H](C(C)C)C(=O)N1 (mixture of isomers)	·	·	0	·	·	·	·
Cc1nc(-c2ccc(C(=O)N3CCCC3)cc2)cs1	-5	8	0	1	6.2*	-1	0
COc1cc(Cl)ccc1OCc1cc(C(=O)N2CCCCC2c2cccnc2)no1 (stereo not drawn)	-1	2	0	-1	10*	1	0
CC(=O)N1[C@H](CO)[C@@H](c2ccccc2)C12CN(C(=O)c1ccccn1)C2	·	·	0	·	·	·	·
Cc1noc(C)c1S(=O)(=O)Nc1ccc2c(c1)C(=O)N([C@H](C)CO)C[C@@H](C)[C@H](CN(C)C(=O)Nc1ccc(F)cc1)OCCCC[C@H](C)O2	·	·	0	·	·	·	·
N#Cc1cccnc1N1CCN(C(=O)c2cccc3c2C(=O)c2ccc(Cl)cc2S3(=O)=O)CC1	5	-4	0	7	2	·	·
